Source: ChEMBL document CHEMBL2163274, “Heterocyclic methylsulfone hydroxamic acid LpxC inhibitors as Gram-negative antibacterial agents” (Bioorg Med Chem Lett, 2012)
Values after ≈ are worked out from the molar mass of the structure shown.

What was measured:
[1] = target: T1, UDP-3-O-acyl-N-acetylglucosamine deacetylase (Pseudomonas aeruginosa, UniProt B5ATN6); assay: Inhibition of Pseudomonas aeruginosa LpxC
T1 sequence (B5ATN6 whole entry): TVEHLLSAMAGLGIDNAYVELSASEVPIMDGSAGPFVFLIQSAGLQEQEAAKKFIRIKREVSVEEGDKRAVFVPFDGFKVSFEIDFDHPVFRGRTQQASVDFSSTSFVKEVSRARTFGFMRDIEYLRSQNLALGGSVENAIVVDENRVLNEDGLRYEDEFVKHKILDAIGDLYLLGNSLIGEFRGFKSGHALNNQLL

Pseudomonas aeruginosa [2] = assay: Antibacterial activity against multi efflux pump knock out Pseudomonas aeruginosa PA3919; format: functional
Method in brief: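 MIC in µg/ml against P. aeruginosa PA-3919, which lacks multiple efflux pumps. The strain is used to tell whether a compound is a substrate of these pumps.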

Pseudomonas aeruginosa [3] = assay: Antibacterial activity against quinolone-resistant Pseudomonas aeruginosa PA3060; format: functional
Method in brief: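 MIC (µg/ml) against quinolone-resistant P. aeruginosa PA-3060, run alongside efflux-competent strains PAO1 and PA-7 and the multi-efflux-pump knockout PA-3919. Some analogs were tested as racemates.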

Pseudomonas aeruginosa [4] = assay: Antibacterial activity against Pseudomonas aeruginosa PA7; format: functional
Method in brief: (§1)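 MIC in µg/ml against P. aeruginosa strains with fully functioning efflux pumps. PAO1 is wild type and efflux pump competent.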

Pseudomonas aeruginosa [5] = assay: Antibacterial activity against Pseudomonas aeruginosa PAO1; format: functional; method in brief: as §1
[6] = Lipophilicity, log D of the compound at pH 7.4; format: physicochemical; details: buffer
Escherichia coli = assay: Antibacterial activity against Escherichia coli; format: functional
Acinetobacter baumannii = assay: Antibacterial activity against Acinetobacter baumannii; format: functional
Klebsiella pneumoniae = assay: Antibacterial activity against Klebsiella pneumoniae; format: functional
[7] = Fraction unbound in human plasma; format: ADME, cell-free
Pseudomonas aeruginosa [8] = assay: Antibacterial activity against Pseudomonas aeruginosa; format: functional

Row | Structure (SMILES) | IC50 [1] | MIC (Pseudomonas aeruginosa [2]) | MIC (Pseudomonas aeruginosa [3]) | MIC (Pseudomonas aeruginosa [4]) | MIC (Pseudomonas aeruginosa [5]) | logD [6] | MIC90 (Escherichia coli) | MIC90 (Acinetobacter baumannii) | MIC90 (Klebsiella pneumoniae) | fraction unbound [7] | MIC90 (Pseudomonas aeruginosa [8])
1 | CC(CCc1cc(-c2cccc(F)c2)on1)(C(=O)NO)S(C)(=O)=O (racemic) | 6.75 nM | < 0.06 µg/mL | 4 µg/mL (≈ 11.2 µM) | – | – | – | – | – | – | – | –
2 | CC(CCc1nc(-c2ccccc2)no1)(C(=O)NO)S(C)(=O)=O (racemic) | > 100 nM | 0.5 µg/mL (≈ 1.47 µM) | > 64 µg/mL | 32 µg/mL (≈ 94.3 µM) | 16 µg/mL (≈ 47.1 µM) | – | – | – | – | – | –
3 | CC(CCc1cc(-c2ccccc2)n[nH]1)(C(=O)NO)S(C)(=O)=O (racemic) | > 100 nM | 4 µg/mL (≈ 11.9 µM) | > 64 µg/mL | > 64 µg/mL | > 64 µg/mL | – | – | – | – | – | –
4 | COc1ccc(-c2cc(CC[C@](C)(C(=O)NO)S(C)(=O)=O)no2)c(F)c1 | 2.32 nM | 0.125 µg/mL (≈ 0.323 µM) | 1 µg/mL (≈ 2.59 µM) | 0.5 µg/mL (≈ 1.29 µM) | 0.5 µg/mL (≈ 1.29 µM) | – | – | – | – | – | –
5 | C[C@@](CCn1cc(-c2ccc(F)c(F)c2)nn1)(C(=O)NO)S(C)(=O)=O | 1.87 nM | 0.06 µg/mL (≈ 0.16 µM) | 4 µg/mL (≈ 10.7 µM) | 4 µg/mL (≈ 10.7 µM) | 4 µg/mL (≈ 10.7 µM) | – | – | – | – | – | –
6 | Cc1ccc(-c2cc(CCC(C)(C(=O)NO)S(C)(=O)=O)on2)cc1 (racemic) | 2.93 nM | < 0.06 µg/mL | 2 µg/mL (≈ 5.68 µM) | 2 µg/mL (≈ 5.68 µM) | 1 µg/mL (≈ 2.84 µM) | – | – | – | – | – | –
7 | CC(CCc1cc(-c2ccccc2F)on1)(C(=O)NO)S(C)(=O)=O (racemic) | 8.31 nM | 0.06 µg/mL (≈ 0.168 µM) | 2 µg/mL (≈ 5.61 µM) | 2 µg/mL (≈ 5.61 µM) | 1 µg/mL (≈ 2.81 µM) | – | – | – | – | – | –
8 | CC(CCc1cc(-c2cccc(F)c2F)no1)(C(=O)NO)S(C)(=O)=O (racemic) | 6.81 nM | < 0.06 µg/mL | 4 µg/mL (≈ 10.7 µM) | 2 µg/mL (≈ 5.34 µM) | 2 µg/mL (≈ 5.34 µM) | – | – | – | – | – | –
9 | Cc1ccc(-c2cn(CC[C@](C)(C(=O)NO)S(C)(=O)=O)nn2)cc1 | 1.39 nM | 0.125 µg/mL (≈ 0.355 µM) | 8 µg/mL (≈ 22.7 µM) | 4 µg/mL (≈ 11.4 µM) | 2 µg/mL (≈ 5.68 µM) | – | – | – | – | – | –
10 | C[C@@](CCn1cc(-c2ccc(Cl)c(F)c2)nn1)(C(=O)NO)S(C)(=O)=O | 0.912 nM | 0.06 µg/mL (≈ 0.154 µM) | 2 µg/mL (≈ 5.12 µM) | 2 µg/mL (≈ 5.12 µM) | 2 µg/mL (≈ 5.12 µM) | – | – | – | – | – | –
11 | C[C@@](CCn1ccc(-c2ccccc2)cc1=O)(C(=O)NO)S(C)(=O)=O | – | 0.06 µg/mL (≈ 0.165 µM) | 2 µg/mL (≈ 5.49 µM) | 1 µg/mL (≈ 2.74 µM) | – | 0.8 | – | – | – | – | –
12 | COc1ccc(-c2cn(CC[C@](C)(C(=O)NO)S(C)(=O)=O)nn2)c(Cl)c1 | 4.71 nM | 0.125 µg/mL (≈ 0.31 µM) | 8 µg/mL (≈ 19.9 µM) | 8 µg/mL (≈ 19.9 µM) | 8 µg/mL (≈ 19.9 µM) | – | – | – | – | – | –
13 | CC(CCc1cc(-c2cccc(Cl)c2Cl)on1)(C(=O)NO)S(C)(=O)=O (racemic) | 2.66 nM | 0.06 µg/mL (≈ 0.147 µM) | 2 µg/mL (≈ 4.91 µM) | – | – | – | – | – | – | – | –
14 | COc1cccc(-c2cc(CC[C@](C)(C(=O)NO)S(C)(=O)=O)on2)c1F | 5.32 nM | < 0.06 µg/mL | 8 µg/mL (≈ 20.7 µM) | 4 µg/mL (≈ 10.4 µM) | 2 µg/mL (≈ 5.18 µM) | – | – | – | – | – | –
15 | COc1ccc(-c2cn(CC[C@](C)(C(=O)NO)S(C)(=O)=O)nn2)c(F)c1 | 1.2 nM | 0.06 µg/mL (≈ 0.155 µM) | 4 µg/mL (≈ 10.4 µM) | 2 µg/mL (≈ 5.18 µM) | 2 µg/mL (≈ 5.18 µM) | 1.36 | 16 µg/mL (≈ 41.4 µM) | > 32 µg/mL | > 32 µg/mL | 0.085 | 4 µg/mL (≈ 10.4 µM)
16 | C[C@@](CCn1cc(-c2cccc(Cl)c2Cl)nn1)(C(=O)NO)S(C)(=O)=O | 1.95 nM | < 0.06 µg/mL | 4 µg/mL (≈ 9.82 µM) | 4 µg/mL (≈ 9.82 µM) | 2 µg/mL (≈ 4.91 µM) | – | – | – | – | – | –
17 | C[C@@](CCn1cc(-c2ccc(Cl)cc2F)nn1)(C(=O)NO)S(C)(=O)=O | 0.657 nM | 0.008 µg/mL (≈ 0.0205 µM) | 1 µg/mL (≈ 2.56 µM) | 1 µg/mL (≈ 2.56 µM) | 0.5 µg/mL (≈ 1.28 µM) | 1.34 | 1 µg/mL (≈ 2.56 µM) | > 32 µg/mL | 2 µg/mL (≈ 5.12 µM) | – | 1 µg/mL (≈ 2.56 µM)
18 | COc1ccc(-c2cc(CC[C@](C)(C(=O)NO)S(C)(=O)=O)on2)c(F)c1 | 4.4 nM | < 0.06 µg/mL | 2 µg/mL (≈ 5.18 µM) | 2 µg/mL (≈ 5.18 µM) | 1 µg/mL (≈ 2.59 µM) | 1.23 | 4 µg/mL (≈ 10.4 µM) | 32 µg/mL (≈ 82.8 µM) | 8 µg/mL (≈ 20.7 µM) | 0.072 | 4 µg/mL (≈ 10.4 µM)
19 | C[C@@](CCn1cc(-c2ccc(Cl)c(Cl)c2)nn1)(C(=O)NO)S(C)(=O)=O | 1.67 nM | < 0.06 µg/mL | 2 µg/mL (≈ 4.91 µM) | 2 µg/mL (≈ 4.91 µM) | 1 µg/mL (≈ 2.46 µM) | – | – | – | – | – | –
20 | CC(CCc1nnc(-c2ccccc2)[nH]1)(C(=O)NO)S(C)(=O)=O (racemic) | > 100 nM | 64 µg/mL (≈ 189 µM) | > 64 µg/mL | > 64 µg/mL | > 64 µg/mL | – | – | – | – | – | –
21 | C[C@@](CCn1cc(-c2ccccc2)nn1)(C(=O)NO)S(C)(=O)=O | 0.85 nM | 0.03 µg/mL (≈ 0.0887 µM) | 4 µg/mL (≈ 11.8 µM) | 2 µg/mL (≈ 5.91 µM) | 1 µg/mL (≈ 2.96 µM) | – | – | – | – | – | –
22 | C[C@@](CCn1cc(-c2ccccc2)cn1)(C(=O)NO)S(C)(=O)=O | 1.61 nM | 0.015 µg/mL (≈ 0.0445 µM) | 2 µg/mL (≈ 5.93 µM) | 1 µg/mL (≈ 2.96 µM) | 0.5 µg/mL (≈ 1.48 µM) | 1.04 | 32 µg/mL (≈ 94.8 µM) | > 256 µg/mL | > 64 µg/mL | 0.048 | 4 µg/mL (≈ 11.9 µM)
23 | C[C@@](CCc1cc(-c2ccccc2)no1)(C(=O)NO)S(C)(=O)=O | 3.02 nM | < 0.06 µg/mL | 2 µg/mL (≈ 5.91 µM) | 1 µg/mL (≈ 2.96 µM) | 0.5 µg/mL (≈ 1.48 µM) | 0.99 | 1 µg/mL (≈ 2.96 µM) | > 32 µg/mL | 4 µg/mL (≈ 11.8 µM) | 0.013 | 2 µg/mL (≈ 5.91 µM)
24 | CC(CCc1cnn(-c2ccccc2)c1)(C(=O)NO)S(C)(=O)=O (racemic) | 13.5 nM | 0.5 µg/mL (≈ 1.48 µM) | 64 µg/mL (≈ 190 µM) | 32 µg/mL (≈ 94.8 µM) | 8 µg/mL (≈ 23.7 µM) | – | – | – | – | – | –
25 | C[C@@](CCc1ccc(-c2ccccc2)cc1)(C(=O)NO)S(C)(=O)=O | – | – | 1 µg/mL (≈ 2.88 µM) | 1 µg/mL (≈ 2.88 µM) | – | 2.24 | – | – | – | – | –
26 | C[C@@](CCc1cc(-c2ccccc2)on1)(C(=O)NO)S(C)(=O)=O | 0.511 nM | < 0.06 µg/mL | 1 µg/mL (≈ 2.96 µM) | 0.5 µg/mL (≈ 1.48 µM) | 0.5 µg/mL (≈ 1.48 µM) | 1.31 | 4 µg/mL (≈ 11.8 µM) | > 32 µg/mL | 32 µg/mL (≈ 94.6 µM) | 0.016 | 2 µg/mL (≈ 5.91 µM)
27 | CC(CCc1cn(-c2ccccc2)nn1)(C(=O)NO)S(C)(=O)=O (racemic) | 3 nM | 0.5 µg/mL (≈ 1.48 µM) | 32 µg/mL (≈ 94.6 µM) | 16 µg/mL (≈ 47.3 µM) | 8 µg/mL (≈ 23.6 µM) | – | – | – | – | – | –
28 | C[C@@](CCn1cc(-c2cccc(F)c2F)nn1)(C(=O)NO)S(C)(=O)=O | 8.08 nM | 0.125 µg/mL (≈ 0.334 µM) | 8 µg/mL (≈ 21.4 µM) | 4 µg/mL (≈ 10.7 µM) | 4 µg/mL (≈ 10.7 µM) | – | – | – | – | – | –
29 | CC(CCn1ncc(-c2ccccc2)n1)(C(=O)NO)S(C)(=O)=O (racemic) | > 100 nM | 0.5 µg/mL (≈ 1.48 µM) | 64 µg/mL (≈ 189 µM) | 32 µg/mL (≈ 94.6 µM) | 32 µg/mL (≈ 94.6 µM) | – | – | – | – | – | –
